Data published in ChEMBL document CHEMBL5137109, “Tunable Cysteine-Targeting Electrophilic Heteroaromatic Warheads Induce Ferroptosis” (J Med Chem, 2022).
Activity calls are given as the source filed them. No cut-off for these calls is given here.

Key:
HCT-116 = experiment: Cytotoxicity against human HCT-116 cells assessed as reduction in cell viability incubated for 3 days by methylene blue staining based analysis; assay type: functional; conditions: HCT-116, 72 h
NCI-H522 [1] = experiment: Cytotoxicity against human NCI-H522 cells assessed as reduction in cell viability incubated for 3 days by methylene blue staining based analysis; assay type: functional; conditions: NCI-H522, 72 h
NCI-H522 [2] = experiment: Cytotoxicity against human NCI-H522 cells assessed as reduction in cell survival at 4.5 uM incubated for 3 days in presence of ferroptosis inhibitor, liproxstatin-1 by methylene blue staining based analysis; assay type: functional; conditions: time 3.0 day
In short: (§1)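 NCI-H522 cells seeded at 25×10³/well (n=3), adhered overnight, then exposed to compound with or without liproxstatin-1 (0.25 μM). After 3 days, methylene blue staining with HCl elution and A668. Results given as % relative to DMSO control, mean ± SD, n=3, one-way ANOVA. Fold change is IC50 (with liproxstatin-1)/IC50 (alone).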

[3] = Selectivity ratio of IC50 for human HCT-116 cells to IC50 for human NCI-H522 cells by methylene blue staining based analysis; assay type: functional
NCI-H522 [4] = experiment: Induction of lipid peroxidation in human NCI-H522 cells assessed as increase in C11-BODIPY oxidation at 20 uM incubated for 6 hrs by flow cytometry; assay type: functional, cell-based
In short: (§2)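 NCI-H522 cells (~70% density) plated in dishes overnight, then treated with compound or DMSO plus C11-BODIPY 581/591 (1 μM) added at treatment. After 3 h or 6 h, cells washed, trypsinized, resuspended in PBS with 2% FBS and analysed by flow cytometry (preferably 20×10³ cells). Oxidation compared with DMSO treatment.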

NCI-H522 [5] = experiment: Cytotoxicity against human NCI-H522 cells assessed as reduction in cell survival at 2 uM incubated for 3 days in presence of ferroptosis inhibitor, liproxstatin-1 by methylene blue staining based analysis; assay type: functional; conditions: time 3.0 day; in short: as §1
NCI-H522 [6] = experiment: Induction of lipid peroxidation in human NCI-H522 cells assessed as increase in C11-BODIPY oxidation at 5 uM incubated for 3 hrs by flow cytometry; assay type: functional, cell-based; in short: as §2
NCI-H522 [7] = experiment: Induction of lipid peroxidation in human NCI-H522 cells assessed as increase in C11-BODIPY oxidation at 30 uM incubated for 6 hrs by flow cytometry; assay type: functional, cell-based; in short: as §2
NCI-H522 [8] = experiment: Induction of lipid peroxidation in human NCI-H522 cells assessed as increase in C11-BODIPY oxidation at 5 uM incubated for 6 hrs by flow cytometry; assay type: functional, cell-based; in short: as §2
NCI-H522 [9] = experiment: Induction of lipid peroxidation in human NCI-H522 cells assessed as increase in C11-BODIPY oxidation at 40 uM incubated for 6 hrs by flow cytometry; assay type: functional, cell-based; in short: as §2
NCI-H522 [10] = experiment: Induction of lipid peroxidation in human NCI-H522 cells assessed as increase in C11-BODIPY oxidation at 10 uM incubated for 6 hrs by flow cytometry; assay type: functional, cell-based; in short: as §2
NCI-H522 [11] = experiment: Cytotoxicity against human NCI-H522 cells assessed as time required to cause 50% irreversible cell death treated with compound followed by washing for every 30 mins for 6 hrs by methylene blue staining based analysis; assay type: functional
In short: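 NCI-H522 cells, 5*10³/well (n=3), plated overnight, then treated with compound or DMSO. Wells washed immediately after treatment and then at 30-min intervals up to 6 h; last wells not washed. Methylene blue in 50% ethanol fix/stain 30 min RT, dye dissolved in 0.1N HCl, A668. Each point taken as % survival of matching DMSO-treated cells.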

NCI-H522 [12] = experiment: Cytotoxicity against human NCI-H522 cells assessed as reduction in cell viability incubated for 3 days in presence of ferroptosis inhibitor, liproxstatin-1 by methylene blue staining based analysis; assay type: functional; conditions: NCI-H522, 72 h; in short: as §1
HT-1080 = experiment: Cytotoxicity against human HT-1080 cells assessed as reduction in cell viability incubated for 3 days by methylene blue staining based analysis; assay type: functional; conditions: HT-1080, 72 h
U2OS = experiment: Cytotoxicity against human U2OS cells assessed as reduction in cell viability incubated for 3 days by methylene blue staining based analysis; assay type: functional; conditions: 72 h
[13] = Ratio of IC50 for cytotoxicity against human NCI-H522 cells in presence of ferroptosis inhibitor, liproxstatin-1 to IC50 for cytotoxicity against human NCI-H522 cells; assay type: functional
In short: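 NCI-H522 cells, 25*10³/well (n=3), plated overnight, treated with compound with or without Liproxstatin-1 (0.25 μM). After 3 days, methylene blue in 50% ethanol fix/stain 30 min RT, dye dissolved in 0.1N HCl, A668. Fold change = IC₅₀ with Liproxstatin-1 / IC₅₀ without.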

MDA-MB-231 = experiment: Cytotoxicity against human MDA-MB-231 cells assessed as reduction in cell viability incubated for 3 days by methylene blue staining based analysis; assay type: functional; conditions: MDA-MB-231, 72 h
[14] = Cytotoxicity against mouse MEF cells assessed as reduction in cell viability incubated for 3 days by methylene blue staining based analysis; assay type: toxicity
HeLa = experiment: Cytotoxicity against human HeLa cells assessed as reduction in cell viability incubated for 3 days by methylene blue staining based analysis; assay type: functional; conditions: 72 h
[15] = Cytotoxicity against human WI-38 cells assessed as reduction in cell viability incubated for 3 days by methylene blue staining based analysis; assay type: toxicity
MDA-MB-468 = experiment: Cytotoxicity against human MDA-MB-468 cells assessed as reduction in cell viability incubated for 3 days by methylene blue staining based analysis; assay type: functional; conditions: MDA-MB-468, 72 h
NCI-H522 [16] = experiment: Induction of lipid peroxidation in human NCI-H522 cells assessed as increase in C11-BODIPY oxidation at 10 uM incubated for 3 hrs by flow cytometry; assay type: functional, cell-based
In short: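 NCI-H522 cells at ~70% density, plated overnight, treated with compound or DMSO together with C11-BODIPY 581/591 (1 μM) for 3 h or 6 h. Cells then PBS-washed, trypsinised, resuspended in PBS with 2% FBS and read by flow cytometry, preferably 20*10³ cells. Oxidation compared with DMSO treatment.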

| SMILES | IC50 (HCT-116) [µM] | IC50 (NCI-H522 [1]) [µM] | Ratio IC50 [3] | other results |
| --- | --- | --- | --- | --- |
| C=Cc1nc2ccccc2n1C | 9.5 | 2.34 | 4.05 | Activity (NCI-H522 [2]): Active |
| C#Cc1sc(-c2ccc(F)cc2)nc1C(=O)OCC | > 40 | 3.53 | 11.33 | Activity (NCI-H522 [4]): Active |
| Cn1c(I)nc2ccccc21 | 17.5 | 1.02 | 17.16 | Activity (NCI-H522 [5]): Active |
| Cn1c(Br)nc2ccccc21 | > 40 | > 40 | – | – |
| CC#Cc1nc(C(=O)OCC)cs1 | > 40 | > 40 | – | – |
| C#Cc1nc(C(=O)Nc2ccc(OC)cc2)cs1 | 8.39 | 0.67 | 12.52 | Activity (NCI-H522 [6]): Active |
| C#Cc1nc(C(=O)N2CCN(CC)CC2)cs1 | – | > 1 | – | – |
| C#Cc1nc(C(=O)N2CCN(c3ccc(C(F)(F)F)cc3)CC2)cs1 | – | 0.037 | – | – |
| C#Cc1ncccn1 | > 40 | > 40 | – | – |
| C#Cc1nc(/C=C/C(=O)N2CCN(C(c3ccc(Cl)cc3)c3ccc(Cl)cc3)CC2)cs1 | – | 0.006 | – | – |
| C#Cc1nc(-c2ccccc2)cs1 | > 40 | 5.65 | >7.07 | Activity (NCI-H522 [7]): Active |
| C#CCNC1CCC(c2csc(C#C)n2)=C1C (centres undefined) | > 40 | 2.51 | – | Activity (NCI-H522 [4]): Active |
| C#Cc1nc(C(=O)N2CCN(c3ccc(Cl)cc3)CC2)cs1 | – | 0.028 | – | – |
| C=Cc1csc(Br)n1 | > 40 | > 40 | – | – |
| c1ccc2scnc2c1 [BENZO[D]THIAZOLE] | > 40 | > 40 | – | – |
| C#CCNC(=O)c1csc(Br)n1 | > 40 | > 40 | – | – |
| Brc1nc2ccccc2o1 | > 40 | > 40 | – | – |
| C=Cc1sc(-c2ccc(F)cc2)nc1C(=O)OCC | > 40 | > 40 | – | – |
| C#Cc1nc(C(=O)Nc2ccc(Cl)cc2)cs1 | 15.9 | 0.54 | 29.4 | Activity (NCI-H522 [8]): Active |
| C#CC1=Nc2ccccc2C(C)(C)O1 | 5.61 | 0.89 | 6.3 | Activity (NCI-H522 [8]): Active |
| Ic1nc2ccccc2s1 | > 40 | > 40 | – | – |
| C#Cc1csc(Br)n1 | > 40 | > 40 | – | – |
| CC#CC1=Nc2ccccc2C(C)(C)O1 | > 40 | 8.4 | >4.76 | Activity (NCI-H522 [9]): Active |
| C=Cc1nc(C(=O)OCC)cs1 | > 40 | > 40 | – | – |
| Cn1cnc2ccccc21 | > 40 | > 40 | – | – |
| c1ccc2ocnc2c1 [BENZO[D]OXAZOLE] | > 40 | > 40 | – | – |

| SMILES | IC50 (HCT-116) [µM] | IC50 (NCI-H522 [1]) [µM] | Ratio IC50 [3] | other results |
| --- | --- | --- | --- | --- |
| C=Cc1nc2ccccc2[se]1 | > 40 | 12.2 | >3.27 | – |
| C#Cc1nc2ccccc2o1 | 11.6 | 1.26 | 9.12 | Activity (NCI-H522 [10]): Active |
| COC(=O)c1ccc([C@H]2c3[nH]c4ccccc4c3CC(C(=O)OC)N2C(=O)CCl)cc1 (some centres undefined) | – | – | – | IT50 (NCI-H522 [11]): 1.33 h |
| C=Cc1nc2ccccc2o1 | > 40 | > 40 | – | – |
| c1ccc2[se]cnc2c1 | > 40 | > 40 | – | – |
| C=Cc1nc2ccccc2s1 | > 40 | > 40 | – | – |
| C#Cc1nc(/C=C/C(=O)Nc2ccc(Cl)cc2)cs1 | 23.2 | 0.37 | 62.64 | Activity (NCI-H522 [6]): Active |
| C#Cc1nc(C(=O)Nc2ccccc2)cs1 | 4.88 | 0.66 | 7.39 | Activity (NCI-H522 [6]): Active |
| Ic1nc2ccccc2o1 | > 40 | 11.7 | 3.41 | – |
| Brc1nc2ccccc2[se]1 | > 40 | > 40 | – | – |
| C#CCNC(=O)c1cscn1 | > 40 | > 40 | – | – |
| C#Cc1nc(C(=O)OCC)cs1 | > 40 | 2.67 | >14.98 | Activity (NCI-H522 [4]): Active |
| Brc1nc2ccccc2s1 | > 40 | > 40 | – | – |
| CC#Cc1nc2ccccc2s1 | > 40 | > 40 | – | – |
| C#Cc1nc(C(=O)N2CCN(c3ccc(F)cc3)CC2)cs1 | – | 0.064 | – | – |
| N#Cc1nccs1 | > 40 | > 40 | – | – |
| C#CC(=O)N1CCN(C(c2ccc(Cl)cc2)c2ccc(Cl)cc2)CC1 | 3.8 | 1.13 | – | IC50 (NCI-H522 [12]): 2.88 µM; IC50 (HT-1080): 0.376 µM; IC50 (U2OS): 0.638 µM; Ratio IC50 [13]: 2.55; IC50 (MDA-MB-231): 0.038 µM; IC50 at 3 days [14]: 0.082 µM; IC50 (HeLa): 0.303 µM; IC50 at 3 days [15]: 0.5 µM; IC50 (MDA-MB-468): 0.065 µM |
| C#Cc1nccs1 | > 40 | > 40 | – | – |
| CCOC(=O)c1csc(C#Cc2ccccc2)n1 | > 40 | > 40 | – | – |
| Ic1nc2ccccc2[se]1 | > 40 | > 40 | – | – |
| C#Cc1nc2ccccc2n1C | 19.4 | 8.14 | 2.37 | Activity (NCI-H522 [9]): Active |
| C#Cc1ccccn1 | > 40 | > 40 | – | – |
| Cc1onc(C(=O)N2CCN(C(c3ccc(Cl)cc3)c3ccc(Cl)cc3)CC2)c1[N+](=O)[O-] | > 1 | 0.044 | – | IC50 (NCI-H522 [12]): 34.5 µM; IC50 (HT-1080): 0.022 µM; IC50 (U2OS): 0.822 µM; Ratio IC50 [13]: 784.431; IC50 (MDA-MB-231): 0.02 µM; IC50 at 3 days [14]: 0.016 µM; IC50 (HeLa): 0.253 µM; IC50 at 3 days [15]: 0.06 µM; IC50 (MDA-MB-468): 0.066 µM |
| C#Cc1nc2ccccc2[se]1 | 25 | 2.17 | 11.5 | Activity (NCI-H522 [16]): Active |
| O=C(CCl)N1CCN(C(c2ccc(Cl)cc2)c2ccc(Cl)cc2)CC1 | 1.64 | 0.752 | – | IC50 (NCI-H522 [12]): 3.1 µM; IC50 (HT-1080): 0.302 µM; IC50 (U2OS): 1.71 µM; Ratio IC50 [13]: 4.12; IC50 (MDA-MB-231): 0.494 µM; IC50 at 3 days [14]: 0.352 µM; IC50 (HeLa): 2.11 µM; IC50 at 3 days [15]: 1.74 µM; IC50 (MDA-MB-468): 1.75 µM |
